# According to ChEMBL document CHEMBL4680156, “Discovery of novel pyrido-pyrrolidine hybrid compounds as alpha-glucosidase inhibitors and alternative agent for control of type 1 diabetes” (Eur J Med Chem, 2020):
# Calls of active or inactive are those of the source. No cut-off for these calls is given here.
# Legend:
# [1] = Inhibition of Saccharomyces cerevisiae alpha-glucosidase using PNPG as substrate incubated for 10 mins by spectrophotometric method
# Alpha-mannosidase = biological target: T1, Alpha-mannosidase (Canavalia ensiformis, UniProt C0HJB3); test: Inhibition of jack bean alpha-mannosidase using […] as substrate incubated for 10 mins by spectrophotometric method
# T1 sequence (C0HJB3 whole entry): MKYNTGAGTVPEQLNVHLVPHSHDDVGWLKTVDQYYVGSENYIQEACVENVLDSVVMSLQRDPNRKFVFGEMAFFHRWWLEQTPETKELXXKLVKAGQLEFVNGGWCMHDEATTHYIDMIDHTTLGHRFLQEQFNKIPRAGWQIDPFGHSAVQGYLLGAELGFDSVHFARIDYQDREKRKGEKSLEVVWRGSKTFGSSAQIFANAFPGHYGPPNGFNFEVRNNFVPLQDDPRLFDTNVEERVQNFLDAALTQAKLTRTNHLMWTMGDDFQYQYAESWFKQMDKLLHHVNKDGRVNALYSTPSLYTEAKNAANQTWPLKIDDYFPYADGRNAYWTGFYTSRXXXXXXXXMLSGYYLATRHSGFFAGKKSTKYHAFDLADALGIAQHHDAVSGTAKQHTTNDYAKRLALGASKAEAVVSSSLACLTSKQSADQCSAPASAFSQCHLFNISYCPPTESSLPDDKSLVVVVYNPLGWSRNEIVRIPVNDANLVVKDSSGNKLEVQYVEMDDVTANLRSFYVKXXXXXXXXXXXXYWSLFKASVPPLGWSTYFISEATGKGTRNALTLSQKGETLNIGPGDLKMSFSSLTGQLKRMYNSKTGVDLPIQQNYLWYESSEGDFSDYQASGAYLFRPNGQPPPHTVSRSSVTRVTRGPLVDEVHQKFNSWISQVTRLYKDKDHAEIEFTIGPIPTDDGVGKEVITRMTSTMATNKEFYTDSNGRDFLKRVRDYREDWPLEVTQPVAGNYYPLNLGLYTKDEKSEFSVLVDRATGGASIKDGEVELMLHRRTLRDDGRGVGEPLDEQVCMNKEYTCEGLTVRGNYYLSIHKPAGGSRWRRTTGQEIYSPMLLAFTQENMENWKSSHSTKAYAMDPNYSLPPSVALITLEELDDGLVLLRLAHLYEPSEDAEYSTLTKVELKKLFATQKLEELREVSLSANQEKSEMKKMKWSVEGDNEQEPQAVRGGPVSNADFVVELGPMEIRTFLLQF
# [2] = biological target: T2, Tissue alpha-L-fucosidase (Bos taurus, UniProt Q2KIM0); test: Inhibition of bovine kidney alpha-fucosidase using […] as substrate incubated for 10 mins by spectrophotometric method
# T2 sequence (Q2KIM0 whole entry): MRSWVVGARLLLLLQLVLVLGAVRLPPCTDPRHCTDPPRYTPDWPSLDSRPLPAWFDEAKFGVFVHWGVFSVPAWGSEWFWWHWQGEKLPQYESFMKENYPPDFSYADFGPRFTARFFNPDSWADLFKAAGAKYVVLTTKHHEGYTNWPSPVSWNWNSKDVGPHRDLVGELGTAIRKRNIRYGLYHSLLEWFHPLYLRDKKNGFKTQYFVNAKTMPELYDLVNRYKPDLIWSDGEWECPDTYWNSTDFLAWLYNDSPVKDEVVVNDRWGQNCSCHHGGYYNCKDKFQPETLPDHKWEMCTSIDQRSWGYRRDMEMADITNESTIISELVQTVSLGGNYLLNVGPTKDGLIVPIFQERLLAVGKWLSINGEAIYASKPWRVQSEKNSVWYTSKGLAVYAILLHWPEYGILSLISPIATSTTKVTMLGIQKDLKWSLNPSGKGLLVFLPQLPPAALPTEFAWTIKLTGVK
# Maltase-glucoamylase = Maltase-glucoamylase (Homo sapiens, UniProt O43451); test: Inhibition of alpha-glucosidase (unknown origin) using sucrose as substrate incubated for 30 mins
# [3] = Inhibition of Saccharomyces cerevisiae alpha-glucosidase assessed as reduction in p-nitrophenol liberation using PNPG as substrate preincubated with substrate for 5 mins followed by incubation with enzyme for 5 mins
# [4] = biological target: T3, Alpha-mannosidase (Canavalia ensiformis) (UniProt C0HJB3); test: Inhibition of jack bean alpha-mannosidase at 1 mM using […] as substrate incubated for 10 mins by spectrophotometric method
# T3 sequence (whole entry): T1 sequence (C0HJB3 whole entry)
# [5] = Inhibition of Saccharomyces cerevisiae alpha-glucosidase using maltose as substrate preincubated for 5 mins followed by substrate addition and measured after 15 mins by LC-TQ-MS/MS analysis
# Rattus norvegicus [6] = test: Antidiabetic activity against STZ-induced type 1 diabetic Sprague-Dawley rat model assessed as decrease in fasting blood glucose level at 60 mg/kg, po administered once daily for 28 days; format: functional, organism-based; settings: time 28.0 day
# Procedure, shortened: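 Male Sprague-Dawley rats (250–320 g, 8–10 weeks) were given STZ 70 mg/kg ip once in 0.1 mmol/L citrate buffer, pH 4.5. Rats with random glucose >125 mg/dl at 4 days were counted diabetic. Dosing was 60 mg/kg in 0.5% saline by gavage once daily for 4 weeks, n=6 per group. After a 6 h fast, tail blood glucose was read by glucometer. Data are mean ± SD; 2-way ANOVA.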
# [7] = Toxicity in STZ-treated diabetic Sprague-Dawley rat model assessed as decrease in body weight at 60 mg/kg, po administered once daily for 28 days; format: organism-based; settings: in vivo, 672 h, time 28 day
# Procedure, shortened: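 Male Sprague-Dawley rats (250–320 g, 8–10 weeks) were made diabetic with a single STZ dose (70 mg/kg ip in 0.1 mmol/L citrate buffer, pH 4.5). Random glucose above 125 mg/dl defined diabetes. Dosing was 60 mg/kg in 0.5% saline by gastric gavage once daily for 4 weeks, n=6 per group, with vehicle controls. Body weight was recorded before and after treatment; mean ± SD, 2-way ANOVA.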
# Rattus norvegicus [8] = test: Decrease in post prandial glucose level in type 1 diabetic Sprague-Dawley rat model at 60 mg/kg, po administered once daily for 28 days; settings: time 28.0 day
# [9] = Non-competitive inhibition of rat intestinal alpha-glucosidase; format: tissue-based, Intestine
# [10] = Inhibition of Saccharomyces cerevisiae alpha-glucosidase using pNPG as substrate preincubated for 15 mins followed by substrate addition and measured after 30 mins by spectrophotometric analysis
# [11] = Inhibition of Saccharomyces cerevisiae alpha-glucosidase assessed as reduction in p-nitrophenol release using p-nitrophenyl glycoside as substrate by spectrophotometric analysis
# [12] = Inhibition of Wistar rat intestinal maltase assessed as reduction in released D-glucose level using maltose as substrate by colorimetric assay; format: tissue-based, Intestine
# [13] = Inhibition of rice alpha-glucosidase; parameters: species or system Oryza sativa
# [14] = Inhibition of fungi maltase
# Procedure, shortened: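 Yeast α-glucosidase, 0.1 IU per well, was added to 2 mM 4-nitrophenyl α-D-glucopyranoside in 10 mM potassium phosphate pH 7.2, with compound from DMSO at 2–10 μM. Plates ran 10 min at 37 °C and were read at 430 nm. Inhibition was calculated against a buffer control, and IC50 came from three independent assays run in triplicate.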
# Chain of Maltase-glucoamylase (O43451 whole entry): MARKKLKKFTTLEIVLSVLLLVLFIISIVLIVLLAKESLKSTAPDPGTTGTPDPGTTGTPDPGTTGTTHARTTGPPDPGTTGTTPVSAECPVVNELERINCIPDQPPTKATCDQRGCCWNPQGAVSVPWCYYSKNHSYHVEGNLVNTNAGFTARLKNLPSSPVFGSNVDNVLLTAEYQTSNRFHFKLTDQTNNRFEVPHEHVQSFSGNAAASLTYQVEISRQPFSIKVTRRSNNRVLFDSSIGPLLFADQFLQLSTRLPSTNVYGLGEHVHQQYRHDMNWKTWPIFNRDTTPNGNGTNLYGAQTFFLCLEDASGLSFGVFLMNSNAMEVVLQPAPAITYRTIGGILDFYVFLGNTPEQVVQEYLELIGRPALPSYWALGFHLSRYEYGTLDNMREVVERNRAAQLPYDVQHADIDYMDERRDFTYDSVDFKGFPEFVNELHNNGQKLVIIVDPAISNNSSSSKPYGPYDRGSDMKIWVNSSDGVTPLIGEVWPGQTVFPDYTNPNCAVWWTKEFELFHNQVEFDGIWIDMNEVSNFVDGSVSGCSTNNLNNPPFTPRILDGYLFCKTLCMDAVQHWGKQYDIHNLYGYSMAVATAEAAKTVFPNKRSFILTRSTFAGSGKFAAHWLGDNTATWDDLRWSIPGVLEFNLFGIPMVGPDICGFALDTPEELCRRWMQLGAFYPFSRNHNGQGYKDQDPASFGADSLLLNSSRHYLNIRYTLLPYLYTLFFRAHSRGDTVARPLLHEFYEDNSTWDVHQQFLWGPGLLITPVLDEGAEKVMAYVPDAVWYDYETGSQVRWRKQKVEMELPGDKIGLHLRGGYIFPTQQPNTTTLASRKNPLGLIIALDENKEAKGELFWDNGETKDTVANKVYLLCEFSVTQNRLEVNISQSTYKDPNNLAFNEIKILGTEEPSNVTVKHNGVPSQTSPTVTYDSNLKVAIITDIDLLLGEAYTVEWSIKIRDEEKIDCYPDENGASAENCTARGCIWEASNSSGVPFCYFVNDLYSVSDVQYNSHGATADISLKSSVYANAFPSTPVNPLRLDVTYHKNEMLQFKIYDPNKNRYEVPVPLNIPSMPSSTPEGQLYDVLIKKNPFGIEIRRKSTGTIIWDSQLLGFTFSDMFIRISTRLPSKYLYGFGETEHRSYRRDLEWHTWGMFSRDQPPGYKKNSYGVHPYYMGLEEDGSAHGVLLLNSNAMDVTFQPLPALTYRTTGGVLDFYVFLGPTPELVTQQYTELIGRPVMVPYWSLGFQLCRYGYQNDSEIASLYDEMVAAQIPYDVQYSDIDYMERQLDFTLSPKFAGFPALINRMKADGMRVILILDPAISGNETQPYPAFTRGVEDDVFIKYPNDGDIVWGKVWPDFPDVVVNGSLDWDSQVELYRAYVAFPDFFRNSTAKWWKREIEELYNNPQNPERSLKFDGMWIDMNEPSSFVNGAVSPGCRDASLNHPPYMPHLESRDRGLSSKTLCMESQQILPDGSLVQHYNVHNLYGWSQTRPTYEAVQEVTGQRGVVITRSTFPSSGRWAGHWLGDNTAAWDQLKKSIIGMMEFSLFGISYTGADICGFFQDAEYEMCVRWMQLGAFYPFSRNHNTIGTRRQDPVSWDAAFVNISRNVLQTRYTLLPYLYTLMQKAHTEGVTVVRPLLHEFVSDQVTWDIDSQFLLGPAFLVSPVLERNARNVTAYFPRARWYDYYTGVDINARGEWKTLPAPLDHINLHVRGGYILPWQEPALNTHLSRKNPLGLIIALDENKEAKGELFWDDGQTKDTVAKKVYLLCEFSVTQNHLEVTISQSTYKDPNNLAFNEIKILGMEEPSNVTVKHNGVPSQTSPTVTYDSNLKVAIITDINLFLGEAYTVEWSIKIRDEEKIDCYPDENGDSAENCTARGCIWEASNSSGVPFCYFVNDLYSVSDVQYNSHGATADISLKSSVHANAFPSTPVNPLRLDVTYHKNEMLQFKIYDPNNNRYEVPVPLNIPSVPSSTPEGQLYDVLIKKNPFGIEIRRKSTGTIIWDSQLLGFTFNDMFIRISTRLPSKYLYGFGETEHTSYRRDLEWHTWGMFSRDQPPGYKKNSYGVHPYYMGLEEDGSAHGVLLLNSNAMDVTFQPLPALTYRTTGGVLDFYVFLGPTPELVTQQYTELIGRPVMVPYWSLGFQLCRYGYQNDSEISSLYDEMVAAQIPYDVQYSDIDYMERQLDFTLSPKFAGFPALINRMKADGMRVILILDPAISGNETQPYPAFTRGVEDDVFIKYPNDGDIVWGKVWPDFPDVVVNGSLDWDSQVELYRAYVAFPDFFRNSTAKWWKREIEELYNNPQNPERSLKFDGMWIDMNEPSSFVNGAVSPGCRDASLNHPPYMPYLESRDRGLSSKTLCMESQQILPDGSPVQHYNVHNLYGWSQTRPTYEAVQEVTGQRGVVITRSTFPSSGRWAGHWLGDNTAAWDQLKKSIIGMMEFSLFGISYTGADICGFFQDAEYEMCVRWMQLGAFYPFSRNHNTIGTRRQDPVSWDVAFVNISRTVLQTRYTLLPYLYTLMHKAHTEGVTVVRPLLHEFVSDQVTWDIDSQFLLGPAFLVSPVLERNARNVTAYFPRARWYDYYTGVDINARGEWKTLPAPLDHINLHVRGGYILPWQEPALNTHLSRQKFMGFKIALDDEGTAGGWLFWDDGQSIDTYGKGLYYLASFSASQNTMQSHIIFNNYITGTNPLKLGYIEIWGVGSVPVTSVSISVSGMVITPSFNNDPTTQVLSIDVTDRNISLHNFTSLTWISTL
SMILES,IC50 [1],IC50 (Alpha-mannosidase),IC50 [2],inhibition [4],IC50 [5],other results
OC[C@@H]1N[C@@H](c2ccc(O)cc2)[C@H](O)[C@H]1O,25.2 µM,28 µM,41 µM,–,–,IC50 (Maltase-glucoamylase): 9.3 µM
O=c1c(-c2ccc(O)cc2)coc2cc(O)cc(O)c12 [GENISTEIN],81 µM,49 µM,54 µM,–,–,IC50 [3]: 7 µM
COc1cc(O)c2c(c1)C(=O)c1cc(C)cc(O)c1C2=O [PHYSCION],26.4 µM,–,32 µM,< 50%,5.32 µM,–
COc1ccc([C@@H]2N[C@@H](CO)[C@H](O)[C@H]2O)cc1O [L-RADICAMINE A],25.2 µM,28 µM,41 µM,–,–,IC50 (Maltase-glucoamylase): 6.7 µM
O=C1c2cccc(O)c2C(=O)c2c(O)cc(CO)cc21 [ALOE-EMODIN],26.4 µM,–,32 µM,< 50%,4.56 µM,–
O=C(O)c1cc(O)c2c(c1)C(=O)c1cccc(O)c1C2=O [RHEIN],26.4 µM,–,32 µM,< 50%,5.68 µM,–
C[C@H]1O[C@H](O[C@H]2[C@H](O)[C@@H](O)[C@@H](O[C@H]3[C@H](O)[C@@H](O)C(O)O[C@@H]3CO)O[C@@H]2CO)[C@H](O)[C@@H](O)[C@@H]1N[C@H]1C=C(CO)[C@@H](O)[C@H](O)[C@H]1O (stereo partly drawn) [ACARBOSE],2.1 µM,–,–,–,–,Activity (Rattus norvegicus [6]): Active; Activity [7]: Non-Toxic; inhibition (Rattus norvegicus [8]): inactive
CCC/C=C1/OC(=O)c2ccccc21 [(E)-BUTYLIDENEPHTHALIDE],7.15 µM,41 µM,82 µM,–,–,Ki [9]: 4.86 µM
CCCCCCCCn1cnc2cc(N)c(-c3ccccc3O)cc21,5.03 µM,–,–,< 50%,–,IC50 [10]: 0.16 µM
Cc1cc(O)c2c(c1)C(=O)c1cc(O)cc(O)c1C2=O [EMODIN],26.4 µM,–,32 µM,< 50%,4.12 µM,–
OC[C@H]1NC[C@@H](O)[C@@H]1O,58 µM,–,–,< 50%,–,IC50 [11]: 0.15 µM; IC50 [12]: 5.8 µM
OC[C@@H]1[C@@H](O)[C@H](O)[C@H]2[C@H](O)[C@@H](O)CN21 [CASUARINE],41.1 µM,51 µM,82 µM,–,–,IC50 [13]: 1.2 µM; IC50 [14]: 0.7 µM
